For 21 compounds, CC50 and IC50 results are on record in ChEMBL document CHEMBL1135584, “2-Amino-6-arylthio-9-[2-(phosphonomethoxy)ethyl]purine bis(2,2,2-trifluoroethyl) esters as novel HBV-specific antiviral reagents” (J Med Chem, 2002).

The nature of test [1]: Cytotoxic concentration of compound required for 50% extinction of HuH-6 cells. The class given is functional. As to conditions: Homo sapiens. In outline:
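HuH-6 cells (parent of HB611) seeded at 1 × 10⁵ cells/mL, cultured 3 days at 37 °C, 5% CO₂ in DMEM with 10% FBS plus compound; MTS added, further 2 h at 37 °C; viability by absorbance at 490 nm; CC50 determined.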

The test system of test [2] is Hepatitis B virus. The experiment in a line: Concentration required to inhibit 50% of cytoplasmic HBV-DNA synthesis.
For test [3], the system named is Human alphaherpesvirus 1. Put plainly: Anti-HSV-1 activity of the compound. The class given is functional, organism-based.

What is called CC50 is the concentration giving 50% cytotoxicity. Higher therefore signals lower toxicity to the cells. Broadly, the IC50 is the concentration that gives 50% inhibition. Compound `COc1cccc(Sc2nc(N)nc3c2ncn3CCOCP(=O)(OCC(F)(F)F)OCC(F)(F)F)c1` came in with a cytotoxic concentration (CC50) in test [1] above 1000 µM. The compound further showed an IC50 in test [2] of 0.04 µM.
Turning to `COc1ccc(Sc2nc(N)nc3c2ncn3CCOCP(=O)(O)OCC(F)(F)F)cc1`, in test [2], it took 0.07 µM to reach half-maximal inhibition (IC50).
`CCCOc1ccc(Sc2nc(N)nc3c2ncn3CCOCP(=O)(OCC(F)(F)F)OCC(F)(F)F)cc1` returned a half-maximal cytotoxic concentration (CC50) in test [1] of 250 µM. In test [2], this compound yielded an IC50 of 0.87 µM.
The like results for `COc1ccc(Sc2nc(N)nc3c2ncn3CCOCP(=O)(OCC(F)(F)F)OCC(F)(F)F)cc1` [ALAMIFOVIR] were, in that order, above 1000 µM and 0.03 µM.
The like results for `Nc1nc(Sc2ccc3ccccc3c2)c2ncn(CCOCP(=O)(OCC(F)(F)F)OCC(F)(F)F)c2n1` were, in that order, 198 µM and 0.09 µM.
Take `CCCCOc1ccc(Sc2nc(N)nc3c2ncn3CCOCP(=O)(OCC(F)(F)F)OCC(F)(F)F)cc1`: the CC50 in test [1] worked out at 260 µM. The compound further returned an IC50 in test [2] above 1 µM.
In the case of `Nc1ccn([C@@H]2CS[C@H](CO)O2)c(=O)n1` [LAMIVUDINE], the CC50 in test [1] was above 1000 µM. In test [2], this compound yielded an IC50 of 2.2 µM.
Take `Nc1nc(Sc2ccccc2)c2ncn(CCOCP(=O)(OCC(F)(F)F)OCC(F)(F)F)c2n1`: the IC50 in test [3] came out at 25 µM; in test [2], 0.05 µM. This compound came in with a CC50 in test [1] above 1000 µM.
In test [1], `Cc1ccccc1Sc1nc(N)nc2c1ncn2CCOCP(=O)(OCC(F)(F)F)OCC(F)(F)F` returned a CC50 of 340 µM. This compound also showed an IC50 in test [2] of 0.08 µM.
The like results for `Cc1ccc(Sc2nc(N)nc3c2ncn3CCOCP(=O)(OCC(F)(F)F)OCC(F)(F)F)cc1` were, in that order, 110 µM and 0.06 µM.
Taken in the same sequence, the figures for `Nc1nc(Sc2ccc(Cl)cc2)c2ncn(CCOCP(=O)(OCC(F)(F)F)OCC(F)(F)F)c2n1` were 62 µM and 0.12 µM.
On to `CC(C)c1ccc(Sc2nc(N)nc3c2ncn3CCOCP(=O)(OCC(F)(F)F)OCC(F)(F)F)cc1`, for which, in test [1], the midpoint of cytotoxicity, the CC50, lay at 170 µM. Besides, in test [2], the IC50 was 0.98 µM.
The like results for `CCOc1ccc(Sc2nc(N)nc3c2ncn3CCOCP(=O)(OCC(F)(F)F)OCC(F)(F)F)cc1` were, in that order, above 1000 µM and 0.64 µM.
Taken in the same sequence, the figures for `CCc1ccc(Sc2nc(N)nc3c2ncn3CCOCP(=O)(OCC(F)(F)F)OCC(F)(F)F)cc1` were 170 µM and 0.4 µM.
The like results for `Nc1nc(Sc2ccc(OC(F)(F)F)cc2)c2ncn(CCOCP(=O)(OCC(F)(F)F)OCC(F)(F)F)c2n1` were, in that order, 820 µM and 0.06 µM.
Regarding `Nc1nc(Sc2ccc([N+](=O)[O-])cc2)c2ncn(CCOCP(=O)(OCC(F)(F)F)OCC(F)(F)F)c2n1`, the CC50 in test [1] was found to be 380 µM. This compound also registered an IC50 in test [2] of 0.52 µM.
The like results for `CC(C)Oc1ccc(Sc2nc(N)nc3c2ncn3CCOCP(=O)(OCC(F)(F)F)OCC(F)(F)F)cc1` were, in that order, 350 µM and 0.29 µM.
The like results for `COc1ccccc1Sc1nc(N)nc2c1ncn2CCOCP(=O)(OCC(F)(F)F)OCC(F)(F)F` were, in that order, above 1000 µM and 0.08 µM.
The like results for `Nc1ncnc2c1ncn2CCOCP(=O)(O)O` [ADEFOVIR] were, in that order, above 1000 µM and 0.2 µM.
With `Cc1cccc(Sc2nc(N)nc3c2ncn3CCOCP(=O)(OCC(F)(F)F)OCC(F)(F)F)c1`, in test [1], it took 150 µM to reach half-maximal cytotoxicity (CC50). This compound yielded an IC50 in test [2] of 0.09 µM.
`CC(C)COc1ccc(Sc2nc(N)nc3c2ncn3CCOCP(=O)(OCC(F)(F)F)OCC(F)(F)F)cc1`: the CC50 in test [1] came to 100 µM. This compound yielded an IC50 in test [2] of 0.84 µM.
